Active and inactive are the calls of the source. The rule behind the calls is not given here.
What was measured:
[1] = tested on: Candida albicans; test: Inhibition of biofilm formation of Candida albicans ATCC 90028 up to 20 uM […] by XTT assay; assay type: functional, organism-based
[2] = tested on: Candida albicans; test: Inhibition of biofilm formation of Candida albicans ATCC 90028 at 20 uM […] by XTT assay; assay type: functional
[3] = tested on: Candida albicans; test: Induction of apoptosis in Candida albicans ATCC 90028 protoplast assessed as viable cells at 20 uM after 48 hrs Annexin V-FITC/propidium iodide staining based flow cytometric analysis (reference value: 96.38 +/- 2.05%); assay type: functional
[4] = tested on: Galleria mellonella; test: Toxicity in Candida albicans ATCC 90028 infected Galleria mellonella larvae infected with 20 uM compound pre-treated cell suspensions assessed as improvement in larvae health index scores incubated in dark for 144 hrs at 30 degC and measured every 24 hrs; assay type: organism-based; conditions: in vivo
[5] = tested on: Candida albicans; test: (§1) Antifungal activity against Candida albicans ATCC 90028 infected in Galleria mellonella larvae infected with 20 uM compound pre-treated cell suspensions assessed as reduction in larval hemocytes incubated in dark for 144 hrs at 30 degC and measured every 24 hrs by hematoxylin and eosin staining-based light microscopic analysis; assay type: functional, organism-based
[6] = tested on: Candida albicans; test: as §1, with “fat body formation” for “larval hemocytes incubated”; assay type: functional, organism-based
[7] = tested on: Candida albicans; test: as §1, with “fungal burden” for “larval hemocytes incubated”; assay type: functional, organism-based
[8] = tested on: Candida albicans; test: Antibiofilm activity in Candida albicans ATCC 90028 assessed as cell membrane lysis at 20 uM after 18 hrs by acridine orange/ethidium bromide staining-based confocal laser scanning fluorescence microscopic analysis; assay type: functional, organism-based
How it was run: (§2)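 Unfixed biofilm cells were dual-stained in situ with acridine orange and ethidium bromide, each at 100 µg/mL. Confocal fluorescence and DIC imaging scored green AO nuclei, crescent-shaped chromatin, reddish-orange late apoptotic/necrotic cells and EB uptake, against untreated control biofilm. […]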

[9] = tested on: Candida albicans; test: Antibiofilm activity in Candida albicans ATCC 90028 assessed as early apoptotic morphological changes by measuring crescent-shaped nuclei at 20 uM after 18 hrs by acridine orange/ethidium bromide staining-based confocal laser scanning fluorescence microscopic analysis; assay type: functional; how it was run: as §2
[10] = tested on: Candida albicans; test: Disruption of cell wall in Candida albicans SC5314 assessed as decrease in chitin level by measuring chitin mean staining index at 0.07 uM after 18 hrs by calcofluor white staining-based flow cytometric analysis (reference value: 496 +/- 51); assay type: functional
[11] = tested on: Candida albicans; test: Induction of apoptosis in Candida albicans ATCC 90028 planktonic forms assessed as accumulation at subG1 phase at 4 to 16 ug/ml by ethidium bromide staining based gel electrophoresis and confocal laser scanning microscopy; assay type: functional, organism-based
[12] = tested on: Candida albicans; test: Induction of apoptosis in Candida albicans ATCC 90028 planktonic forms assessed as effect on DNA content of necrotic cells at 4 to 16 ug/ml by ethidium bromide staining based gel electrophoresis and confocal laser scanning microscopy; assay type: functional, organism-based
[13] = tested on: Candida albicans; test: Fungicidal activity against Candida albicans ATCC 90028 assessed as log reduction in cell viability at 10 uM in RPMI medium in presence of sorbitol; assay type: functional
[14] = tested on: Candida albicans; test: Fungicidal activity against Candida albicans ATCC 90028 assessed as log reduction in cell viability at 10 uM in RPMI medium in absence of sorbitol; assay type: functional
[15] = tested on: Candida albicans; test: Ratio of MFC for fungicidal activity against Candida albicans ATCC 90028 assessed as reduction in cell viability in RPMI medium in presence of sorbitol to MFC for fungicidal activity against Candida albicans ATCC 90028 assessed as reduction in cell viability in RPMI medium in absence of sorbitol; assay type: functional
[16] = tested on: Candida albicans; test: Induction of chitinase release in Candida albicans ATCC 90028 assessed as p-nitrophenyl release from N-acetyl-beta-D-glucosaminide at 20 uM by chitinolytic activity assay; assay type: functional, organism-based
[17] = In-vitro chitinolytic activity of the compound assessed as p-nitrophenyl release from N-acetyl-beta-D-glucosaminide at 20 uM by chitinolytic activity assay; assay type: functional
[18] = tested on: Candida albicans; test: Induction of endochitinase release in Candida albicans ATCC 90028 assessed as p-nitrophenyl release from triacetylochitotriose substrate A at 20 uM by chitinolytic activity assay; assay type: functional, organism-based
[19] = tested on: Candida albicans; test: Induction of exochitinase release in Candida albicans ATCC 90028 assessed as p-nitrophenyl release from chitobioside substrate C at 20 uM by chitinolytic activity assay; assay type: functional, organism-based
[20] = tested on: Candida albicans; test: Inhibition of biofilm formation of Candida albicans ATCC 90028 at 248 uM […] by XTT assay; assay type: functional
[21] = tested on: Candida albicans; test: Induction of apoptosis in Candida albicans ATCC 90028 protoplast assessed as late apoptotic cells at 248 uM after 48 hrs Annexin V-FITC/propidium iodide staining based flow cytometric analysis (reference value: 0.3 +/- 0.30%); assay type: functional
[22] = tested on: Candida albicans; test: Disruption of cell wall in Candida albicans SC5314 assessed as decrease in chitin level by measuring chitin mean staining index at 248 uM after 18 hrs by calcofluor white staining-based flow cytometric analysis (reference value: 496 +/- 51); assay type: functional
[23] = tested on: Candida albicans; test: Antifungal activity against Candida albicans ATCC 90028 infected in Galleria mellonella larvae infected with 31 uM compound pre-treated cell suspensions assessed as melanization incubated in dark for 144 hrs at 30 degC and measured every 24 hrs (reference value: 65%); assay type: functional
[24] = tested on: Candida albicans; test: Antifungal activity against Candida albicans ATCC 90028 infected in Galleria mellonella larvae infected with 31 uM compound pre-treated cell suspensions assessed as cocoon formation incubated in dark for 144 hrs at 30 degC and measured every 24 hrs (reference value: 65%); assay type: functional
[25] = tested on: Candida albicans; test: as §1, with “31” for “20”, “fat body formation” for “larval hemocytes incubated”; assay type: functional, organism-based
[26] = tested on: Candida albicans; test: as §1, with “31” for “20”, “fungal cell nodules” for “larval hemocytes incubated”; assay type: functional, organism-based
[27] = tested on: Candida albicans; test: Antibiofilm activity in Candida albicans ATCC 90028 assessed as increase in chitin distribution within biofilm cells at 248 uM after 18 hrs by calcofluor white staining-based confocal laser scanning microscopic analysis; assay type: functional, organism-based
[28] = tested on: Candida albicans; test: Antibiofilm activity in Candida albicans ATCC 90028 assessed as cell membrane lysis at 248 uM after 18 hrs by acridine orange/ethidium bromide staining-based confocal laser scanning fluorescence microscopic analysis; assay type: functional, organism-based; how it was run: as §2
[29] = tested on: Candida albicans; test: Induction of apoptosis in Candida albicans ATCC 90028 planktonic forms assessed as effect on DNA content of necrotic cells at 1 to 128 ug/ml by ethidium bromide staining based gel electrophoresis and confocal laser scanning microscopy; assay type: functional, organism-based
[30] = tested on: Candida albicans; test: Induction of chitinase release in Candida albicans ATCC 90028 assessed as p-nitrophenyl release from N-acetyl-beta-D-glucosaminide at 248 uM by chitinolytic activity assay; assay type: functional, organism-based
[31] = In-vitro chitinolytic activity of the compound assessed as p-nitrophenyl release from N-acetyl-beta-D-glucosaminide at 248 uM by chitinolytic activity assay; assay type: functional
[32] = tested on: Candida albicans; test: Induction of endochitinase release in Candida albicans ATCC 90028 assessed as p-nitrophenyl release from triacetylochitotriose substrate A at 248 uM by chitinolytic activity assay; assay type: functional, organism-based
[33] = tested on: Candida albicans; test: Induction of exochitinase release in Candida albicans ATCC 90028 assessed as p-nitrophenyl release from chitobioside substrate C at 248 uM by chitinolytic activity assay; assay type: functional, organism-based

Structure (SMILES): CC(Cn1cnc2c1c(=O)n(C)c(=O)n2C)OCc1cn(CCCn2nc3c(Br)c(Br)c(Br)c(Br)c3n2)nn1 (stereo not drawn)
- inhibition [1]: inactive
- inhibition at 20 µM [2]: 47%
- Activity [3]: 2.87%
- Activity [4]: Toxic
- Activity [5]: Active
- Activity [6]: Active
- Activity [7]: Active
- Activity [8]: Active
- fold change (FC) [9]: 2
- Activity_index [10]: 53
- Activity [11]: inactive
- Activity [12]: inactive
- log(activity) [13]: 6.74
- log(activity) [14]: 6.81
- Ratio [15]: 2
- Activity [16]: inactive
- Activity [17]: 0.01 to 0.03 µmol/min
- Activity [18]: inactive
- Activity [19]: inactive

Structure (SMILES): CC(CN1c2ccccc2Sc2ccccc21)OC(=O)OC(C)Cn1cnc2c1c(=O)n(C)c(=O)n2C (stereo not drawn)
- inhibition at 248 µM [20]: 61%
- Activity [21]: 0.1%
- Activity_index [22]: 550
- Activity [23]: 5 - 15%
- Activity [24]: 98%
- Activity [25]: Active
- Activity [26]: Active
- Activity [27]: Active
- Activity [28]: Active
- Activity [29]: inactive
- Activity [30]: inactive
- Activity [31]: 0.01 to 0.03 µmol/min
- Activity [32]: inactive
- Activity [33]: inactive

Reference: ChEMBL document CHEMBL4229342, “Synthesis of novel proxyphylline derivatives with dual Anti-Candida albicans and anticancer activity” (Eur J Med Chem, 2018)
